Assay results reported in ChEMBL document CHEMBL3046282, “Synthesis, insecticidal activity, crystal structure, and molecular docking studies of nitenpyram analogues with an ω-hydroxyalkyl ester arm anchored on the tetrahydropyrimidine ring” (2012).
≈ marks a conversion by molar mass, not a printed value. Calls of active or inactive are those of the source. The rule behind the calls is not given here.

What was measured:
[1] = tested on: Nilaparvata lugens; assay: Insecticidal activity against Nilaparvata lugens (brown planthopper) assessed as mortality at 25 degC after 72 hr at 100 mg/L; type: functional
Method in brief: (§1)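 Standard spray test with slight modification. Compounds dissolved in DMF, then serially diluted with water containing Triton X-80 (0.1 mg/L). Groups of 12 insects in glass Petri dishes sprayed with a Potter sprayer, air-dried, then held under normal rearing conditions (25±1 °C, […], 12 h light). Scored at 72 h on a 0–100 scale against a negative control, using kill count and size of live insects. Three replicates.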

[2] = tested on: Nilaparvata lugens; assay: Insecticidal activity against Nilaparvata lugens (brown planthopper) assessed as mortality at 25 degC after 72 hr at 20 mg/L; type: functional; method in brief: as §1
[3] = tested on: Nilaparvata lugens; assay: Insecticidal activity against Nilaparvata lugens (brown planthopper) assessed as mortality at 25 degC after 72 hr; type: functional
[4] = tested on: Nilaparvata lugens; assay: Insecticidal activity against Nilaparvata lugens (brown planthopper) assessed as mortality at 25 degC after 72 hr at 4 mg/L; type: functional; method in brief: as §1
[5] = tested on: Myzus persicae; assay: Insecticidal activity against Myzus persicae (green peach aphid) assessed as mortality at 25 degC after 72 hr at 20 mg/L; type: functional
[6] = tested on: Myzus persicae; assay: Insecticidal activity against Myzus persicae (green peach aphid) assessed as mortality at 25 degC after 72 hr at 4 mg/L; type: functional
[7] = tested on: Myzus persicae; assay: Insecticidal activity against Myzus persicae (green peach aphid) assessed as mortality at 25 degC after 72 hr at 100 mg/L; type: functional
[8] = Binding affinity to nicotinic acetylcholine receptor assessed as hydrogen bonding
[9] = tested on: Myzus persicae; assay: Insecticidal activity against Myzus persicae (green peach aphid) assessed as mortality at 25 degC after 72 hr; type: functional

CCN(Cc1ccc(Cl)nc1)C1=C([N+](=O)[O-])CN(C(CC(C)C)C(=O)OC)CN1C (centres undefined)
mortality at 100 µg/mL [1]: 100% | mortality at 20 µg/mL [2]: 100% | LC50 [3]: 0.216 µg/mL (≈ 0.491 µM) | mortality at 4 µg/mL [4]: 50%

CCN(Cc1ccc(Cl)nc1)C1=C([N+](=O)[O-])CN(CCC(=O)OCCO)CN1C
mortality at 100 µg/mL [1]: 100% | mortality at 20 µg/mL [5]: 100% | mortality at 4 µg/mL [6]: 100% | mortality at 100 µg/mL [7]: 100% | mortality at 20 µg/mL [2]: 100% | Activity [8]: Active | LC50 [3]: 0.154 µg/mL (≈ 0.36 µM) | mortality at 4 µg/mL [4]: 100%

CCN(Cc1ccc(Cl)nc1)C1=C([N+](=O)[O-])CN(CCCC(=O)OCCCO)CN1C
mortality at 100 µg/mL [1]: 100% | mortality at 20 µg/mL [5]: 92% | mortality at 100 µg/mL [7]: 100% | mortality at 20 µg/mL [2]: 80%

CCCOC(=O)CCN1CC([N+](=O)[O-])=C(N(CC)Cc2ccc(Cl)nc2)N(C)C1
mortality at 100 µg/mL [1]: 100% | mortality at 20 µg/mL [2]: 100% | mortality at 4 µg/mL [4]: 75%

CCN(Cc1ccc(Cl)nc1)C1=C([N+](=O)[O-])CN(CCC(=O)OCCCO)CN1C
mortality at 100 µg/mL [1]: 100% | mortality at 20 µg/mL [5]: 100% | mortality at 4 µg/mL [6]: 55% | mortality at 100 µg/mL [7]: 100% | mortality at 20 µg/mL [2]: 98% | mortality at 4 µg/mL [4]: 70%

CCN(Cc1ccc(Cl)nc1)C1=C([N+](=O)[O-])CN(C(Cc2ccc(O)cc2)C(=O)OCCO)CN1C (single isomer, unassigned; (+))
mortality at 100 µg/mL [1]: 80% | mortality at 20 µg/mL [5]: 10% | mortality at 100 µg/mL [7]: 85% | mortality at 20 µg/mL [2]: 15%

CCN(Cc1ccc(Cl)nc1)C1=C([N+](=O)[O-])CN(C(C(=O)OCCO)c2ccc(Cl)cc2)CN1C (centres undefined)
mortality at 100 µg/mL [1]: 95% | mortality at 20 µg/mL [5]: 25% | mortality at 100 µg/mL [7]: 95% | mortality at 20 µg/mL [2]: 25%

CCN(Cc1ccc(Cl)nc1)C1=C([N+](=O)[O-])CN(CCCC(=O)OCCCCO)CN1C
mortality at 100 µg/mL [1]: 100% | mortality at 20 µg/mL [5]: 70% | mortality at 100 µg/mL [7]: 95% | mortality at 20 µg/mL [2]: 78%

CCN(Cc1ccc(Cl)nc1)C1=C([N+](=O)[O-])CN(CCC(=O)OC(C)C)CN1C
mortality at 100 µg/mL [1]: 100% | mortality at 20 µg/mL [2]: 100% | mortality at 4 µg/mL [4]: 70%

CCN(Cc1ccc(Cl)nc1)C1=C([N+](=O)[O-])CN(CC(=O)OCCO)CN1C
mortality at 100 µg/mL [1]: 100% | mortality at 20 µg/mL [5]: 58% | mortality at 100 µg/mL [7]: 100% | mortality at 20 µg/mL [2]: 50%

CCN(Cc1ccc(Cl)nc1)C1=C([N+](=O)[O-])CN(CCCC(=O)OCCO)CN1C
mortality at 100 µg/mL [1]: 100% | mortality at 20 µg/mL [5]: 100% | mortality at 4 µg/mL [6]: 10% | mortality at 100 µg/mL [7]: 100% | mortality at 20 µg/mL [2]: 90%

CCN(Cc1ccc(Cl)nc1)C1=C([N+](=O)[O-])CN(CCCC(=O)OCCCCCCO)CN1C
mortality at 100 µg/mL [1]: 90% | mortality at 20 µg/mL [5]: 10% | mortality at 100 µg/mL [7]: 88% | mortality at 20 µg/mL [2]: 10%

CCC(C)C(C(=O)OCCO)N1CC([N+](=O)[O-])=C(N(CC)Cc2ccc(Cl)nc2)N(C)C1 (single isomer, unassigned; (+))
mortality at 100 µg/mL [1]: 100% | mortality at 20 µg/mL [5]: 95% | mortality at 4 µg/mL [6]: 30% | mortality at 100 µg/mL [7]: 100% | mortality at 20 µg/mL [2]: 95% | mortality at 4 µg/mL [4]: 35%

CCN(Cc1ccc(Cl)nc1)C1=C([N+](=O)[O-])CN(C(Cc2ccccc2)C(=O)OCCO)CN1C (centres undefined)
mortality at 100 µg/mL [1]: 80% | mortality at 20 µg/mL [5]: 15% | mortality at 100 µg/mL [7]: 90% | mortality at 20 µg/mL [2]: 20%

CCN(Cc1ccc(Cl)nc1)/C(=C/[N+](=O)[O-])NC [NITENPYRAM]
mortality at 100 µg/mL [1]: 100% | mortality at 20 µg/mL [5]: 100% | mortality at 4 µg/mL [6]: 100% | LC100 [9]: 0.129 mg/L | mortality at 100 µg/mL [7]: 100% | mortality at 20 µg/mL [2]: 100% | mortality at 4 µg/mL [4]: 100%

CCN(Cc1ccc(Cl)nc1)C1=C([N+](=O)[O-])CN(CCC(=O)OCCCCO)CN1C
mortality at 100 µg/mL [1]: 100% | mortality at 20 µg/mL [5]: 83% | mortality at 100 µg/mL [7]: 100% | mortality at 20 µg/mL [2]: 80%

CCN(Cc1ccc(Cl)nc1)C1=C([N+](=O)[O-])CN(C(CC(C)C)C(=O)OCCO)CN1C (centres undefined)
mortality at 100 µg/mL [1]: 100% | mortality at 20 µg/mL [5]: 100% | mortality at 4 µg/mL [6]: 100% | LC50 ([9]; Myzus persicae, 72 h): 0.17 µg/mL (≈ 0.362 µM) | mortality at 100 µg/mL [7]: 100% | mortality at 20 µg/mL [2]: 100% | Activity [8]: Active | LC50 [3]: 0.17 µg/mL (≈ 0.362 µM) | mortality at 4 µg/mL [4]: 95%

CCN(Cc1ccc(Cl)nc1)C1=C([N+](=O)[O-])CN(CCC(=O)OCCCCCCO)CN1C
mortality at 100 µg/mL [1]: 90% | mortality at 20 µg/mL [5]: 33% | mortality at 100 µg/mL [7]: 95% | mortality at 20 µg/mL [2]: 25%

CCN(Cc1ccc(Cl)nc1)C1=C([N+](=O)[O-])CN(C(C)C(=O)OCCO)CN1C (single isomer, unassigned; (+))
mortality at 100 µg/mL [1]: 95% | mortality at 20 µg/mL [5]: 40% | mortality at 100 µg/mL [7]: 100% | mortality at 20 µg/mL [2]: 45%

CCN(Cc1ccc(Cl)nc1)C1=C([N+](=O)[O-])CN(CC(=O)OCCCCO)CN1C
mortality at 100 µg/mL [1]: 95% | mortality at 20 µg/mL [5]: 33% | mortality at 100 µg/mL [7]: 100% | mortality at 20 µg/mL [2]: 30%

CCN(Cc1ccc(Cl)nc1)C1=C([N+](=O)[O-])CN(CC(=O)OCCCCCCO)CN1C
mortality at 100 µg/mL [1]: 90% | mortality at 20 µg/mL [5]: 10% | mortality at 100 µg/mL [7]: 95% | mortality at 20 µg/mL [2]: 15%

CCN(Cc1ccc(Cl)nc1)C1=C([N+](=O)[O-])CN(CCCC(=O)OCCCCCO)CN1C
mortality at 100 µg/mL [1]: 98% | mortality at 20 µg/mL [5]: 25% | mortality at 100 µg/mL [7]: 95% | mortality at 20 µg/mL [2]: 15%

CCN(Cc1ccc(Cl)nc1)C1=C([N+](=O)[O-])CN(CC(=O)OCCCCCO)CN1C
mortality at 100 µg/mL [1]: 90% | mortality at 20 µg/mL [5]: 25% | mortality at 100 µg/mL [7]: 100% | mortality at 20 µg/mL [2]: 23%

CCN(Cc1ccc(Cl)nc1)C1=C([N+](=O)[O-])CN(C(C(=O)OCCO)C(C)C)CN1C (centres undefined)
mortality at 100 µg/mL [1]: 95% | mortality at 20 µg/mL [5]: 58% | mortality at 100 µg/mL [7]: 100% | mortality at 20 µg/mL [2]: 65%

CCN(Cc1ccc(Cl)nc1)C1=C([N+](=O)[O-])CN(CC(=O)OCCCO)CN1C
mortality at 100 µg/mL [1]: 100% | mortality at 20 µg/mL [5]: 50% | mortality at 100 µg/mL [7]: 100% | mortality at 20 µg/mL [2]: 45%

CCN(Cc1ccc(Cl)nc1)C1=C([N+](=O)[O-])CN(CCC(=O)OCCCCCO)CN1C
mortality at 100 µg/mL [1]: 100% | mortality at 20 µg/mL [5]: 50% | mortality at 100 µg/mL [7]: 98% | mortality at 20 µg/mL [2]: 40%
